Laboratory results taken from ChEMBL document CHEMBL3243943, “Adrenoceptor blocking agents. 2. 2-(alpha-Hydroxyarylmethyl)-3,3-dimethylaziridines, a new class of selective beta2-adrenoceptor antagonists” (J Med Chem, 1978).
Calls of active or inactive are those of the source. The rule behind the calls is not given here.

Assays:
[1] = tested on: Cavia porcellus; experiment: Anesthetic effect in guinea pig at 0.1 % by intradermal wheal method; format: functional, organism-based
[2] = target: Beta-2 adrenergic receptor (Cavia porcellus) (UniProt Q8K4Z4); experiment: Competitive inhibition of beta2-adrenergic receptor in guinea pig tracheal chain assessed as reversal of isoproterenol-induced effect at 3.44 X 10^-8 M to 1.376 X 10^-7 M after 15 mins
Method in brief: (§1)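 Isolated guinea pig tracheal chain in Krebs bicarbonate Ringer at 36.5 ± 0.5 °C, gassed with O2 containing 5% CO2. Tone raised with acetylcholine, then cumulative isoproterenol (1×10^-5 to 1×10^-4 M) given after 15-min antagonist exposure. pA2 by linear extrapolation; mean ± SE, n experiments.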

[3] = tested on: Heart; experiment: Antiarrhythmic activity against guinea pig auricle; format: functional, tissue-based; details: Cavia porcellus
Method in brief: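 Electrically driven isolated guinea pig auricles (Dawes method).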

[4] = target: Beta-2 adrenergic receptor (Cavia porcellus) (UniProt Q8K4Z4); experiment: Inhibition of beta2-adrenergic receptor in guinea pig tracheal chain assessed as reversal of isoproterenol-induced effect at 3.44 X 10^-8 M to 1.376 X 10^-7 M incubated for 15 mins followed by compound washout measured after 30 to 60 mins; details: Trachea
[5] = target: Beta-2 adrenergic receptor (Cavia porcellus) (UniProt Q8K4Z4); experiment: Inhibition of beta2-adrenergic receptor in guinea pig tracheal chain assessed as reversal of isoproterenol-induced effect at 5.36 X 10^-9 M to 8.576 X 10^-8 M incubated for 15 mins followed by compound washout measured after 30 to 60 mins; details: Trachea
[6] = target: Beta-1 adrenergic receptor (Cavia porcellus, UniProt B0FL73); experiment: Inhibition of beta1-adrenergic receptor in guinea pig auricle assessed as reversal of isoproterenol-induced effect; details: read-out: pA2 (converted)
[7] = tested on: Felis catus; experiment: Reversal of epinephrine-induced increase in mean arterial blood pressure in cat at 2.5 mg/kg, iv; format: functional
[8] = tested on: Felis catus; experiment: Reversal of isoproterenol-induced increase in mean arterial blood pressure in cat assessed as pressor phase at 2.5 mg/kg, iv; format: functional
[9] = target: Beta-2 adrenergic receptor (Cavia porcellus, UniProt Q8K4Z4); experiment: Inhibition of beta2-adrenergic receptor in guinea pig tracheal chain assessed as reversal of isoproterenol-induced effect after 15 mins; design: species or system Trachea; details: read-out: pA2 (converted)
[10] = target: Beta-2 adrenergic receptor (Cavia porcellus) (UniProt Q8K4Z4); experiment: Competitive inhibition of beta2-adrenergic receptor in guinea pig tracheal chain assessed as reversal of isoproterenol-induced effect at 5.36 X 10^-9 M to 8.576 X 10^-8 M after 15 mins; method in brief: as §1
[11] = tested on: Felis catus; experiment: Reversal of isoproterenol-induced increase in mean arterial blood pressure in cat assessed as depressor phase at 2.5 mg/kg, iv; format: functional
[12] = tested on: Ileum; experiment: Cholinolytic activity in guinea pig ileum at 2.94 X 10^-7 M to 1.176 X 10^-6 M in presence of acetylcholine; format: functional, tissue-based; details: Cavia porcellus
Method in brief: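 Isolated guinea pig ileum in oxygenated Tyrode solution at 36.5 ± 0.5 °C. Acetylcholine used as spasmogen; antagonism of contraction by test agent assessed.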

[13] = target: Beta-2 adrenergic receptor (Cavia porcellus) (UniProt Q8K4Z4); experiment: Inhibition of beta2-adrenergic receptor in guinea pig tracheal chain assessed as reversal of isoproterenol-induced effect at 5.868 X 10^-7 M to […] incubated for 15 mins followed by compound washout measured after 30 to 60 mins; details: Trachea
[14] = tested on: Trachea; experiment: Cholinolytic activity in guinea pig trachea at 2.94 X 10^-7 M to 1.176 X 10^-6 M in presence of acetylcholine; format: functional, tissue-based; details: Cavia porcellus
Method in brief: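 Guinea pig tracheal chain in Krebs bicarbonate Ringer at 36.5 ± 0.5 °C, gassed with O2/5% CO2. Acetylcholine responses examined in presence of test agent.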

[15] = target: Beta-2 adrenergic receptor (Cavia porcellus) (UniProt Q8K4Z4); experiment: Competitive inhibition of beta2-adrenergic receptor in guinea pig tracheal chain assessed as reversal of isoproterenol-induced effect at 5.868 X 10^-7 M to […] after 15 mins; method in brief: as §1
[16] = target: Beta-2 adrenergic receptor (Cavia porcellus) (UniProt Q8K4Z4); experiment: Competitive inhibition of beta2-adrenergic receptor in guinea pig tracheal chain assessed as reversal of isoproterenol-induced effect at 1.376 X 10^-7 M to 2.752 X 10^-7 M after 15 mins; method in brief: as §1
[17] = target: Beta-2 adrenergic receptor (Cavia porcellus) (UniProt Q8K4Z4); experiment: Inhibition of beta2-adrenergic receptor in guinea pig tracheal chain assessed as reversal of isoproterenol-induced effect at 1.376 X 10^-7 M to 2.752 X 10^-7 M incubated for 15 mins followed by compound washout measured after 30 to 60 mins; details: Trachea

Sequence of Beta-2 adrenergic receptor (Cavia porcellus) (Q8K4Z4 whole entry, looked up): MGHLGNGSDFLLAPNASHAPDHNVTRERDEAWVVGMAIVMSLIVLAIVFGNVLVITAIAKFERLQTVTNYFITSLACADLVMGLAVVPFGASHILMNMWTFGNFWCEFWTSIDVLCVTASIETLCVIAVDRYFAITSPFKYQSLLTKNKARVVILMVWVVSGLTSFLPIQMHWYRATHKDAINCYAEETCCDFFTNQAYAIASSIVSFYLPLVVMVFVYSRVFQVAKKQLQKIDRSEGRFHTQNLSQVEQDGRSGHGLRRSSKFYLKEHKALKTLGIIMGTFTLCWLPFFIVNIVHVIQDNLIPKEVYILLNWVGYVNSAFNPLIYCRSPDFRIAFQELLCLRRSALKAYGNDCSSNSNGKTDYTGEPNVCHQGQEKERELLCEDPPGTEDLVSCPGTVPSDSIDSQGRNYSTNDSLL
Sequence of Beta-2 adrenergic receptor (Q8K4Z4 whole entry): as the sequence (Q8K4Z4 whole entry, looked up) above
Sequence of Beta-1 adrenergic receptor (B0FL73 whole entry): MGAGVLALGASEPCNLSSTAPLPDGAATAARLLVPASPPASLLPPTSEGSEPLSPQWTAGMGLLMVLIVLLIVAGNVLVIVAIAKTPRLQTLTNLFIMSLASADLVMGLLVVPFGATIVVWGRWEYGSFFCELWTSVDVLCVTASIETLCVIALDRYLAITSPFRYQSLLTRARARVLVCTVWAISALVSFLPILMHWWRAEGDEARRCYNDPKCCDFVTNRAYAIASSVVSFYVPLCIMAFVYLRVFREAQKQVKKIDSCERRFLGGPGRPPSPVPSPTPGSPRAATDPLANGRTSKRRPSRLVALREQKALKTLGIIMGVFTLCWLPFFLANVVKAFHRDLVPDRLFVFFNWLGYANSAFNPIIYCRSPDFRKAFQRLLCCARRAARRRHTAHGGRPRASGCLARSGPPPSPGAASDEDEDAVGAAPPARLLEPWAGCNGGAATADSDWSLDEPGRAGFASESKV

| Compound | Activity [1] | Activity [3] | Kb [6] | Activity [7] | Kb [9] | Activity [11] | also measured |
| --- | --- | --- | --- | --- | --- | --- | --- |
| CC1(C)NC1C(O)c1ccccc1 (stereo in doubt; 1b) [listing 1 of 2 here] | inactive | inactive | – | – | – | – | inhibition [2]: Active; inhibition [4]: inactive |
| CC1(C)NC1C(O)c1ccc2ccccc2c1 (stereo not drawn) | inactive | inactive | 344 µM | 62% | 0.00304 µM | -33% | inhibition [5]: inactive; Activity [8]: 0%; inhibition [10]: Active |
| CC1(C)NC1C(O)c1ccc(Cl)c(Cl)c1 (stereo not drawn) | Active | Active | 17.4 µM | 0% | 0.398 µM | 0% | Activity [12]: Active; Activity [8]: -16%; inhibition [13]: inactive; Activity [14]: Active; inhibition [15]: inactive |
| CC1(C)NC1C(O)c1ccccc1 (stereo in doubt; 1b) [listing 2 of 2 here] | – | – | 344 µM | – | 0.0644 µM | – | Activity ([7]; 2.5 mg/kg): 11.1%; Activity ([8]; 2.5 mg/kg): 0%; Activity ([11]; 2.5 mg/kg): 0% |
| CC1(C)NC1C(O)c1ccccc1 (stereo in doubt; 1a) [listing 1 of 2 here] | – | – | 43.2 µM | – | 0.0619 µM | – | Activity ([7]; 2.5 mg/kg): 0%; Activity ([8]; 2.5 mg/kg): 20%; Activity ([11]; 2.5 mg/kg): -10% |
| CC1(C)NC1C(O)c1ccccc1 (stereo in doubt; 1a) [listing 2 of 2 here] | inactive | inactive | – | – | – | – | inhibition [16]: Active; inhibition [17]: inactive |
| CCN(CC)CCOC(=O)c1ccc(N)cc1 | inactive | inactive | – | – | – | – | – |
| CC(C)NCC(O)COc1cccc2ccccc12 (stereo not drawn) [PROPRANOLOL] | – | inactive | – | 45% | – | -100% | – |
